Laboratory results as given in PubChem BioAssay.
A number with no mark means an inactive call. Records with an inconclusive call do not appear. The source made the active and inactive calls.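 Rule for the calls, unless noted: active = viability at or below 27.92% in each of two runs, the all-compound median minus 4 SD; inconclusive = no clear call, values can overlap the other calls; inactive = the rest.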

How the values were obtained:
[1] = OD615 S. cerevisiae growth inhibition, permissive medium, pilot counter-assay, permissive growth control for S. cerevisiae lifespan shortening project (AID 705;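 active = growth inhibition above 25% in both replicates, a cutoff set 3 SD above the mean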); conditions: OD615, 24 h, at 10 µM, hits give high values
Method in brief: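 assay system = Saccharomyces cerevisiae strain carrying genetically modified DeaD replicative-lifespan system | medium = SC raffinose/galactose permissive medium | dosing = 10 µM single dose, 0.25% DMSO | schedule = 24 h compound exposure at 30 °C after 4 h pre-growth | measured by = OD at 615 nm | read-out basis = growth inhibition from lowered OD615 after 24 h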

[2] = Restrictive medium S. cerevisiae growth inhibition, OD615, pilot screen of yeast lifespan reduction project, restrictive growth control (AID 706;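 active = growth inhibition above a set limit, 3 SD over mean compound inhibition, in both replicates, cut at about 43% in these data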;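 note: modified DeaD lifespan yeast strain shifted to restrictive glucose medium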); conditions: OD615, 48 h, at 10 µM, hits give high values
Method in brief: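 Buffer or medium: CSMM-D glucose medium. Material: genetically modified Saccharomyces cerevisiae, DeaD replicative lifespan assay strain. Times: 48 h compound exposure at 30 °C. Measured by: optical density at 615 nm.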

[3] = viability gain of MRP-1-high H69AR cells under doxorubicin, pilot screen, MRP-1 activator project, CellTiter-Glo, duplicate (AID 807;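 active = viability increase at or above a cutoff of the median across tested compounds plus 3 SD, cut at about 8.5% in these data, passing the limit was not always enough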;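 note: compound pretreatment 18-22 h then 72 h combined with doxorubicin; 0% = doxorubicin alone and 100% = vehicle without doxorubicin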); conditions: H69AR viability with doxorubicin, CellTiter-Glo luminescence; at 10 µM; hits give high values
[4] = growth suppression of beta-catenin knockout HCT116, pilot screen, human colon tumor cells (AID 823;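 active = cell viability at or below a set limit in both duplicate runs, the limit being the all-compound median minus 4 SD, cut at about 23% in these data, passing the limit was not always enough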;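 note: 0% = wells killed by 20 µM Hyamine and 100% = untreated DMSO cell wells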); conditions: CellTiter-Glo, 60 h, at 10 µM, hits give low values
[5] = growth suppression of PTEN-deleted HCT116, pilot screen, cell-based, HCT116 clonal line, CellTiter-Glo (AID 824); conditions: 60 h, at 10 µM, hits give low values;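 note: 0% = 20 µM Hyamine control and 100% = vehicle cell control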
[6] = inhibitors of the yeast RAM network, pilot screen, dse1pr::URA3 reporter, 5-FOA selection (AID 869;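 active = inhibition over a set limit, the all-compound mean plus 3 SD, in both replicate runs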;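 note: 0% = DMSO wells with no growth and 100% = 10 µM 1-NA-PP1 with full growth; RAM network block rescues cells from 5-FOA so hits raise OD615 growth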); conditions: S. cerevisiae dse1pr::URA3 5-FOA growth, OD615, 2 d; at 10 µM; hits give high values; strain carries analog-sensitive mutant Cbk1 kinase
[7] = RAM signaling pathway blockade in yeast – S. cerevisiae, Pdr1DBD-CYC8 efflux-inhibited sensitized strain, primary screen (AID 1298;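 active = RAM network inhibition above 8.4% in each of two replicates, 3 SD over the compound average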;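 note: 0% = DMSO untreated cells without growth and 100% = 10 µM 1-NA-PP1 full growth; higher means more yeast growth rescued from 5-FOA killing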); conditions: S. cerevisiae cbk1-as DSE1-URA3 strain, 5-FOA growth OD615, 2 d; at 50 µM; hits give high values

SMILES: Brc1[nH]nc2ccccc12
- growth inhibition [1]: -1.23%
- growth inhibition [2]: 5.22%
- viability increase [3]: -3.24%
- viability [4]: 96.7%
- viability [5]: 94.9%
- inhibition [6]: 0.28%
- RAM network inhibition [7]: 0.05%

SMILES: COCCNC(=O)c1ccccc1NC(=O)C1COc2ccccc2O1 (stereo not given)
- growth inhibition [1]: -3.84%
- growth inhibition [2]: -0.665%
- viability increase [3]: -0.74%
- viability [4]: 95.8%
- viability [5]: 102%
- inhibition [6]: 2.8%
- RAM network inhibition [7]: 4.39%

SMILES: Cc1cccc(OCCCC(=O)Nc2ccc(N3CCOCC3)cc2)c1
- growth inhibition [1]: -17%
- growth inhibition [2]: -11.5%
- viability increase [3]: -0.5%
- viability [4]: 90.7%
- viability [5]: 96.8%
- inhibition [6]: 2.59%
- RAM network inhibition [7]: 3.73%

SMILES: COc1ccc(-n2c(Cn3c(=O)sc4ccccc43)nnc2SCC(=O)N2CCCCC2)cc1
- growth inhibition [1]: 3.02%
- growth inhibition [2]: 19.9%
- viability increase [3]: -0.89%
- viability [4]: 99.6%
- viability [5]: 96.5%
- inhibition [6]: 0.19%
- RAM network inhibition [7]: 6.13%

SMILES: COC(=O)c1cc(OC)c(OC)cc1N=CC1=C(O)CC(C)(C)CC1=O
- growth inhibition [1]: -14.9%
- growth inhibition [2]: -8.12%
- viability increase [3]: -0.98%
- viability [4]: 99.5%
- viability [5]: 94.1%
- inhibition [6]: 1.6%
- RAM network inhibition [7]: 3.12%

SMILES: O=C(N1CCOCC1)N1CCN(c2ccccc2F)CC1
- growth inhibition [1]: -0.135%
- growth inhibition [2]: 0.07%
- viability increase [3]: -2.64%
- viability [4]: 97.9%
- viability [5]: 99.7%
- inhibition [6]: 0.325%
- RAM network inhibition [7]: 4.21%

SMILES: CN1C(=O)c2cccc(NC(=O)C3CCCCC3)c2C1=O
- growth inhibition [1]: -7.12%
- growth inhibition [2]: 6.03%
- viability increase [3]: -1.21%
- viability [4]: 107%
- viability [5]: 93%
- inhibition [6]: 0.445%
- RAM network inhibition [7]: -0.16%

SMILES: C=CCSC1=C(C#N)C(c2ccc(OCC)cc2)CC(=O)N1 (stereo not given)
- growth inhibition [1]: -11.9%
- growth inhibition [2]: 15.4%
- viability increase [3]: -1.8%
- viability [4]: 94.5%
- viability [5]: 88.2%
- inhibition [6]: 1.47%
- RAM network inhibition [7]: 4.8%

SMILES: CCOC(=O)Cn1c(=O)oc2cc(S(=O)(=O)NC3CCCc4ccccc43)ccc21 (stereo not given)
- growth inhibition [1]: -9.8%
- growth inhibition [2]: -15.4%
- viability increase [3]: -0.67%
- viability [4]: 88.3%
- viability [5]: 92.2%
- inhibition [6]: 4.13%
- RAM network inhibition [7]: 3.75%

SMILES: COc1ccccc1OCCC(=O)OCC(=O)NC(=O)NC(C)(C)C
- growth inhibition [1]: -2.01%
- growth inhibition [2]: -17.1%
- viability increase [3]: -1.52%
- viability [4]: 85.7%
- viability [5]: 84.3%
- inhibition [6]: 2.56%
- RAM network inhibition [7]: 0.79%

SMILES: COc1ccc(C2CC(=O)c3cnc(NC(=O)c4ccccc4)nc3C2)cc1OC (stereo not given)
- growth inhibition [1]: -3.28%
- growth inhibition [2]: -0.645%
- viability increase [3]: -3.55%
- viability [4]: 105%
- viability [5]: 96.6%
- inhibition [6]: 0.895%
- RAM network inhibition [7]: 5.34%

SMILES: CC(C)C(=O)Nc1ccc2c(c1)C(=O)N(CCC(=O)O)C2=O
- growth inhibition [1]: -4.82%
- growth inhibition [2]: -16.1%
- viability increase [3]: 0.2%
- viability [4]: 106%
- viability [5]: 100%
- inhibition [6]: 2.14%
- RAM network inhibition [7]: -0.51%

SMILES: CCOCCCNC(=O)Cn1cc2c(n1)CCCC2
- growth inhibition [1]: 3.43%
- growth inhibition [2]: 1.36%
- viability increase [3]: -0.46%
- viability [4]: 105%
- viability [5]: 98.8%
- inhibition [6]: 1.91%
- RAM network inhibition [7]: 1.03%

SMILES: CC(C)(CC(=O)O)Cc1nc(-c2ccc(Cl)cc2)no1
- growth inhibition [1]: 2.38%
- growth inhibition [2]: 10.4%
- viability increase [3]: 1.26%
- viability [4]: 100%
- viability [5]: 93.2%
- inhibition [6]: 0.855%
- RAM network inhibition [7]: -3.9%

SMILES: COc1ccc(C(=O)c2c[nH]c3ccccc23)cc1
- growth inhibition [1]: -4.92%
- growth inhibition [2]: 2.61%
- viability increase [3]: -1.32%
- viability [4]: 101%
- viability [5]: 96.4%
- inhibition [6]: 0.695%
- RAM network inhibition [7]: -1.45%

SMILES: CC1(C)CC(=O)c2sc(NC(=O)C3CC3)nc2C1
- growth inhibition [1]: -1.12%
- growth inhibition [2]: -10.6%
- viability increase [3]: 1.37%
- viability [4]: 104%
- viability [5]: 106%
- inhibition [6]: 1.47%
- RAM network inhibition [7]: 1.56%

SMILES: Cc1cccn2c(=O)c(C=NCc3ccco3)c(Nc3ccc(Cl)cc3)nc12
- growth inhibition [1]: -14.3%
- growth inhibition [2]: -2.91%
- viability increase [3]: -6.81%
- viability [4]: 79.7%
- viability [5]: 76.1%
- inhibition [6]: 1.09%
- RAM network inhibition [7]: 1.21%

SMILES: O=c1c2[nH]c3ccc(F)cc3c2ncn1CCN1CCN(Cc2ccccc2)CC1
- growth inhibition [1]: -2.19%
- growth inhibition [2]: 1.39%
- viability increase [3]: -3.25%
- viability [4]: 86.3%
- viability [5]: 80.3%
- inhibition [6]: 1.52%
- RAM network inhibition [7]: 1.11%

SMILES: CCCCn1c(NC(=O)c2ccccc2)nc2ccccc21
- growth inhibition [1]: 8.39%
- growth inhibition [2]: -7.56%
- viability increase [3]: -3.95%
- viability [4]: 22.1% (active)
- viability [5]: 18.3% (active)
- inhibition [6]: -0.145%
- RAM network inhibition [7]: 3.88%

SMILES: COc1ccc(Cn2nnc3c(=O)[nH]c(C4CCCN(C(=O)c5ccccc5)C4)nc32)cc1 (stereo not given)
- growth inhibition [1]: -8.47%
- growth inhibition [2]: -8.09%
- viability increase [3]: -1.66%
- viability [4]: 108%
- viability [5]: 99.9%
- inhibition [6]: -0.35%
- RAM network inhibition [7]: 3.06%

SMILES: Cc1noc(C(=O)Nc2c(C)n(C)n(-c3ccccc3)c2=O)c1Cl
- growth inhibition [1]: -13.3%
- growth inhibition [2]: -16.6%
- viability increase [3]: -2.04%
- viability [4]: 95%
- viability [5]: 98.7%
- inhibition [6]: 1.79%
- RAM network inhibition [7]: 0.38%

SMILES: Cn1c(=O)cc(N2CCc3ccccc32)[nH]c1=O
- growth inhibition [1]: -11.7%
- growth inhibition [2]: 2.4%
- viability increase [3]: 0.37%
- viability [4]: 90.8%
- viability [5]: 98.1%
- inhibition [6]: 1.23%
- RAM network inhibition [7]: -1.11%

SMILES: CN(C)C(=O)CSc1nnc(-c2cccnc2)n1-c1ccccc1
- growth inhibition [1]: -5.85%
- growth inhibition [2]: -5.54%
- viability increase [3]: -0.98%
- viability [4]: 98.6%
- viability [5]: 95.1%
- inhibition [6]: 1.36%
- RAM network inhibition [7]: 2.91%

SMILES: COc1ccc(C2c3c(oc4ccccc4c3=O)C(=O)N2c2ccccn2)cc1 (stereo not given)
- growth inhibition [1]: -12.9%
- growth inhibition [2]: -7.65%
- viability increase [3]: -0.92%
- viability [4]: 90.9%
- viability [5]: 91%
- inhibition [6]: 3.71%
- RAM network inhibition [7]: 4.85%

SMILES: COc1ccc(-n2c(Cc3cc(=O)[nH]c(=O)[nH]3)nnc2SCc2ccccc2)cc1
- growth inhibition [1]: 6.28%
- growth inhibition [2]: -3.2%
- viability increase [3]: -0.7%
- viability [4]: 108%
- viability [5]: 103%
- inhibition [6]: 0.455%
- RAM network inhibition [7]: 3.82%
